Numbering of substitutions follows the chain as printed. Names and notes keep the numbering of the source. Read-outs that look alike come from different tables or passages of the source. Values belong to the molecule of their own block, whether it stands above or below them. Positions of bridges follow the written chain, without caps; N, C: chain ends. Non-standard residues stand in square brackets, D forms with d. Residues, ends and D or L forms follow the SMILES beside them. R8 = C=CCCCCCC[C@@](C)(N)C(=O)O; S5 = C=CCCC[C@](C)(N)C(=O)O
Tests used:
[1] = tested on: HEK293T cells; assay: LC3-II and p62 Western blots after peptide treatment, HEK293T cells; format: cell-based; conditions: 3 h
Method in brief: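 HEK293T cells were treated 3 h with peptide or scrambled Tat control at 10 µM (low) or 20 µM (high) in the culture medium, without or with chloroquine. Lysates were Western blotted for LC3-I/LC3-II lipidation and p62 levels.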

[2] = tested on: Beclin 1 self-association; assay: Co-IP of Beclin 1 self-association; format: cell-based; conditions: HEK293T
Method in brief: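 HEK293T cells co-transfected with GFP- and His-tagged Beclin 1. Peptide (stock 20 mM in water) was added at 20 µM either to the culture medium 6 h after transfection or to the lysate after lysis. A scrambled, unstapled Tat-fused control peptide was used at the same concentration. His-Beclin 1 association was then probed by co-IP.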

[3] = tested on: Beclin 1–UVRAG interaction; assay: Co-IP of Beclin 1–UVRAG interaction, HEK293T; format: cell-based; conditions: peptide 20 μM added to cell lysate
[4] = tested on: EGFR; assay: EGFR degradation assay, A549 cells; format: cell-based; conditions: n = 3
Method in brief: (§1)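 Overexpression arm: cells were transfected with FLAG-UVRAG wild-type or Leu-to-Glu mutants, or vector. Cells were washed in PBS, serum-starved overnight in DMEM, then given DMEM with 20 mM Hepes, 0.2% BSA and 200 ng/mL EGF. Peptide arm: 20 µM peptide or control was added together with EGF. At each time point, 20 µg lysate was immunoblotted for EGFR, normalized to β-actin and to time 0. Three independent experiments, mean ± SEM.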

[5] = molecular target: Beclin 1 coiled-coil domain (Rattus norvegicus, UniProt Q91XJ1); assay: ITC binding of designed peptides to Beclin 1 coiled-coil domain
[6] = tested on: Beclin 1–Atg14L interaction; assay: Co-IP of Beclin 1–Atg14L interaction, HEK293T; format: cell-based; conditions: peptide 20 μM added to cell lysate
[7] = tested on: HEK293T cells; assay: MTT cytotoxicity / cell viability, HEK293T cells; format: cell-based; conditions: 12.5 and 25 µM, 5 h
[8] = tested on: HeLa cells stably expressing GFP-LC3; assay: Confocal imaging of GFP-LC3 puncta in HeLa cells stably expressing GFP-LC3; format: cell-based; conditions: HeLa GFP-LC3, 3 h, n = 3
Method in brief: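 HeLa cells stably expressing GFP-LC3 were treated 3 h with peptide, scrambled control or water vehicle, with or without 25 µM chloroquine. Cells were imaged by confocal microscopy and GFP-LC3 puncta per cell were counted. Values are mean ± SEM, n = 3.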

[9] = tested on: A549 cells; assay: MTT cytotoxicity / cell viability, A549 cells; format: cell-based; conditions: 12.5 and 25 µM, 5 h
[10] = tested on: EGFR; assay: EGFR degradation assay, H1975 cells; format: cell-based; conditions: peptide 20 μM, 15 h after EGF, n = 3
Method in brief: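 H1975 cells were serum-starved overnight in DMEM, then stimulated with 200 ng/mL EGF in DMEM with 20 mM Hepes and 0.2% BSA, together with 20 µM peptide or scrambled control. At each time point, 20 µg lysate was immunoblotted for EGFR. EGFR was normalized to β-actin and to time 0, from three independent experiments.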

[11] = tested on: EGFR; assay: EGFR degradation assay, HEK293T cells; format: cell-based; conditions: n = 3
Method in brief: as §1

[12] = molecular target: UVRAG coiled-coil domain; assay: ITC
[13] = molecular target: UVRAG coiled-coil domain; assay: ITC; remark: listed apart in the source
[14] = tested on: endogenous Beclin 1; EGFR; conditions: EGF-stimulated endocytic transport and lysosomal degradation of EGFR; cited from earlier work
[15] = tested on: UVRAG coiled-coil domain; format: binding; conditions: ITC, relative to wild type

Sequence of UVRAG coiled-coil domain (Q8K245 whole entry, the tested form may be a part): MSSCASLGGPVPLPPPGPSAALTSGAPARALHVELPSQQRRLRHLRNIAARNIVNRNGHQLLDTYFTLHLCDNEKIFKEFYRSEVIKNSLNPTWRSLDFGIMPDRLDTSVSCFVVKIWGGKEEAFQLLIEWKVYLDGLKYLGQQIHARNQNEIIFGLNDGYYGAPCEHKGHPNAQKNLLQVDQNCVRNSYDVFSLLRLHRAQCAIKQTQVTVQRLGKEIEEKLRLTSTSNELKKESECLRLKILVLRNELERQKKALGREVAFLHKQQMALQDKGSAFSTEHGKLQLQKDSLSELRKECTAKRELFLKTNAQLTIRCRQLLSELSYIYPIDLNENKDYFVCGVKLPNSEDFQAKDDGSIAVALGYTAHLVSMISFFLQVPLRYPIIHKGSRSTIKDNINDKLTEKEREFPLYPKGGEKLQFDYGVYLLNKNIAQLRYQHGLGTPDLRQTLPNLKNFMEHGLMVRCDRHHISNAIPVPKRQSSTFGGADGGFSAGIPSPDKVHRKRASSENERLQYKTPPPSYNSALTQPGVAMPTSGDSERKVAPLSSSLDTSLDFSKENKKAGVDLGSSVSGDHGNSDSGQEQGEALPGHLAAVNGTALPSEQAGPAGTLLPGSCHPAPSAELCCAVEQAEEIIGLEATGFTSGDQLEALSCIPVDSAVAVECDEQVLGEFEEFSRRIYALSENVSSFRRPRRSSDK

Molecule: CCN(CC)CCCC(C)Nc1ccnc2cc(Cl)ccc12 (stereo not drawn) [CQ, chloroquine, reference compound]
p62 level with CQ treatment ([1]; with CQ, even with Tat-SP4): elevated the p62 level

Molecule: CC[C@H](C)[C@H](NC(=O)[C@H](CC(C)C)NC(=O)[C@H](CCCNC(=N)N)NC(=O)[C@H](CCCNC(=N)N)NC(=O)[C@H](CCCNC(=N)N)NC(=O)[C@H](CCCNC(=N)N)NC(=O)[C@H](CCC(N)=O)NC(=O)[C@H](CCCNC(=N)N)NC(=O)[C@H](CCCNC(=N)N)NC(=O)[C@H](CCCCN)NC(=O)[C@H](CCCCN)NC(=O)[C@H](CCCNC(=N)N)NC(=O)CNC(=O)[C@H](Cc1ccc(O)cc1)NC(C)=O)C(=O)N[C@@H](CO)C(=O)N[C@@H](CCC(=O)O)C(=O)N[C@@H](CC(C)C)C(=O)N[C@]1(C)CCCCCCC=CCCC[C@@](C)(C(=O)N[C@@H](C)C(N)=O)NC(=O)[C@H](CCCNC(=N)N)NC(=O)[C@H](CCC(N)=O)NC(=O)[C@H](CCCCN)NC(=O)[C@H](CCC(=O)O)NC(=O)[C@H](CCCNC(=N)N)NC(=O)[C@H](CC(=O)O)NC1=O [Tat-SP4] (Ac-YGRKKRRQRRRRLISEL[R8]DREKQR[S5]A-NH2; staple 18-25)
Beclin 1 self-association (His-Beclin 1 pulled down by GFP-Beclin 1) ([2]; peptide 20 μM added to cell lysate): moderately reduced
Beclin 1 self-association (His-Beclin 1 pulled down by GFP-Beclin 1) ([2]; peptide 20 μM added to cell medium 6 h posttransfection): more prominent
endogenous Beclin 1 pulled down by FLAG-UVRAG [3]: significantly more endogenous Beclin 1
increase in LC3-II level ([1]; 10 μM, with CQ, n = 3): approximately threefold
increase in LC3-II level ([1]; 10 μM, without CQ, n = 3): approximately twofold
increase in LC3-II level ([1]; 20 μM, with CQ, n = 3): approximately fivefold
increase in LC3-II level ([1]; 20 μM, without CQ, n = 3): approximately threefold
reduction of p62 level ([1]; without CQ, n = 3): ~50%
EGFR remaining ([4]; A549, peptide 20 μM, 2 h after EGF): ~75%
EGFR remaining ([4]; A549, peptide 20 μM, 5 h after EGF): ~25%
Kd [5]: ~6.8 µM
endogenous Beclin 1 pulled down by Atg14L-GFP [6]: significantly enhanced
cytotoxicity (MTT) [7]: negligible cytotoxicity
increase in GFP-LC3 dot numbers (autophagosomes) ([8]; absence of CQ): approximately twofold
increase in GFP-LC3 dot numbers (autophagosomes) ([8]; presence of 25 μM CQ): approximately twofold
cytotoxicity (MTT) [9]: negligible cytotoxicity
EGFR degradation [10]: ~50%
EGFR remaining ([11]; peptide 20 μM, 60 min post EGF (200 ng/mL)): ~30%

Molecule: CC[C@H](C)[C@H](NC(=O)[C@H](CC(C)C)NC(=O)[C@H](CC(C)C)NC(=O)[C@H](CCCNC(=N)N)NC(=O)[C@H](CCCNC(=N)N)NC(=O)[C@H](CCCNC(=N)N)NC(=O)[C@H](CCC(N)=O)NC(=O)[C@H](CCCNC(=N)N)NC(=O)[C@H](CCCNC(=N)N)NC(=O)[C@H](CCCCN)NC(=O)[C@H](CCCCN)NC(=O)[C@H](CCCNC(=N)N)NC(=O)CNC(=O)[C@H](Cc1ccc(O)cc1)NC(C)=O)C(=O)N[C@@H](CO)C(=O)N[C@@H](CCC(=O)O)C(=O)N[C@@H](CC(C)C)C(=O)N[C@]1(C)CCCCCCC=CCCC[C@@](C)(C(=O)N[C@@H](C)C(N)=O)NC(=O)[C@H](CCCNC(=N)N)NC(=O)[C@H](CCC(N)=O)NC(=O)[C@H](CCCCN)NC(=O)[C@H](CCC(=O)O)NC(=O)[C@H](CCCNC(=N)N)NC(=O)[C@H](CC(=O)O)NC1=O [Tat-SP9] (Ac-YGRKKRRQRRRLLISEL[R8]DREKQR[S5]A-NH2; staple 18-25; N-terminus and C-terminus assumed)
Kd [5]: ~56.2 µM

Kd [12]: 3 µM
Kd [13]: 0.3 µM
Molecule: Beclin 1 coiled-coil domain (from UniProt Q91XJ1 174-264) (domain or fragment)

Kd [12]: 10 µM
Molecule: Beclin 1 coiled-coil region L210E (from UniProt Q91XJ1 174-264) (domain or fragment)

Kd [12]: 10 µM
Molecule: Beclin 1 coiled-coil region R203E (from UniProt Q91XJ1 174-264) (domain or fragment)

B1: wild-type UVRAG: wild-type UVRAG (full length Mus musculus in cells; coiled-coil construct in vitro) (protein)
chain: MSASASVGGPVPQPPPGPAAALPPGSAARALHVELPSQQRRLRHLRNIAARNIVNRNGHQLLDTYFTLHLCSTEKIYKEFYRSEVIKNSLNPTWRSLDFGIMPDRLDTSVSCFVVKIWGGKENIYQLLIEWKVCLDGLKYLGQQIHARNQNEIIFGLNDGYYGAPFEHKGYSNAQKTILLQVDQNCVRNSYDVFSLLRLHRAQCAIKQTQVTVQKIGKEIEEKLRLTSTSNELKKKSECLQLKILVLQNELERQKKALGREVALLHKQQIALQDKGSAFSAEHLKLQLQKESLNELRKECTAKRELFLKTNAQLTIRCRQLLSELSYIYPIDLNEHKDYFVCGVKLPNSEDFQAKDDGSIAVALGYTAHLVSMISFFLQVPLRYPIIHKGSRSTIKDNINDKLTEKEREFPLYPKGGEKLQFDYGVYLLNKNIAQLRYQHGLGTPDLRQTLPNLKNFMEHGLMVRCDRHHTSSAIPVPKRQSSIFGGADVGFSGGIPSPDKGHRKRASSENERLQYKTPPPSYNSALAQPVTTVPSMGETERKITSLSSSLDTSLDFSKENKKKGEDLVGSLNGGHANVHPSQEQGEALSGHRATVNGTLLPSEQAGSASVQLPGEFHPVSEAELCCTVEQAEEIIGLEATGFASGDQLEAFNCIPVDSAVAVECDEQVLGEFEEFSRRIYALNENVSSFRRPRRSSDK
modifications: left off: FLAG, end not stated, kept
EGFR remaining ([4]; A549, UVRAG overexpression, 3 h after EGF (200 ng/mL)): ~40%
EGFR remaining ([4]; A549, UVRAG overexpression, 5 h after EGF (200 ng/mL)): ~5%
endolysosomal trafficking on overexpression [14]: enhanced endolysosomal trafficking
EGFR remaining ([11]; UVRAG overexpression, 120 min post EGF (200 ng/mL)): ~10%

reduction of binding affinity of Beclin 1–UVRAG interaction [15]: approximately three- to fivefold
B2: R203E (protein)
chain: DSEQLQRELKELALEEERLIQELEDVEKNEKVVAENLEKVQAEAERLDQEEAQYQREYSEFKRQQLELDDELKSVENQMRYAQMQLDKLKK

reduction of binding affinity of Beclin 1–UVRAG interaction [15]: approximately three- to fivefold
B3: L210E (protein)
chain: B2 chain with E30R, L37E
